Hits are enriched below; roughly 2% of the tested compounds scored in any of these assays.
UCH37 DUB inh: human UCH37 deubiquitinating enzyme inhibition | Q9Y5K5 | purified proteasome/UCH37, Ub-AMC cleavage fluorescence | inhibition, % (test concentration not listed) | 0.33% of 330,000 active | AID 588478;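 active = mean inhibition over replicate wells above about 20%, limit read from the data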
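Assay system: Proteasome-bound UCH37. Buffer or medium: pH 7.4 Tris-HCl (50 mM) with ovalbumin, ATP-MgCl2, DTT. Incubation: 30 min preincubation with enzyme, 25 min cleavage at room temperature. Measured by: fluorescence, ex 355 nm, em 460 nm. Read-out basis: percent inhibition. Control set: wells without proteasome as full block, compound-free enzyme plus substrate as uninhibited.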
PP5 primary: inhibitors of human protein phosphatase 5 (PP5); purified PP5c, OMFP substrate fluorescence; P53041; 0.18% of 320,000 active; inhibition, % at 6.7 µM;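 active = inhibition above the campaign's mean inhibition across all tested compounds plus 3 SD, cut at about 9.5% in these data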
Target sequence (P53041 whole entry, looked up): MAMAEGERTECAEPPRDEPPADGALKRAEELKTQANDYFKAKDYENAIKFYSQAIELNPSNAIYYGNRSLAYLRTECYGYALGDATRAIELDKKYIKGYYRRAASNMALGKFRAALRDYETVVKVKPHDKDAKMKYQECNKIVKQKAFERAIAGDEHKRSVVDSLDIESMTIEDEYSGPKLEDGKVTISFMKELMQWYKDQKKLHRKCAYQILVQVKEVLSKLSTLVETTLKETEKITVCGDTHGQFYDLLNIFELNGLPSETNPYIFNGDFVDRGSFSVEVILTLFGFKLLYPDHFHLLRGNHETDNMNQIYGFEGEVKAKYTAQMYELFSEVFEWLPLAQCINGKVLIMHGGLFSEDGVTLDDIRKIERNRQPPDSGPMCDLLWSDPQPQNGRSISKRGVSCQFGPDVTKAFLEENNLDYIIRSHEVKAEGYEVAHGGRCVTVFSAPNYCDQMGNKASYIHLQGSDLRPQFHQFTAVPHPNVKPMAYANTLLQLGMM
PAD4 inh: inhibitors of human PAD4. AID 485272. Q9UM07. inhibition, % at 6.36 µM. 0.41% of 330,000 active. recombinant PAD4, RCA probe fluorescence polarization;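 active = percent inhibition above a cutoff equal to the mean of all tested compounds plus 3 SD, cut at about 15% in these data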
Apaf1 inhib: inhibitors of human Apaf-1 apoptosome | O14727 | reconstituted apoptosome caspase-3 activity, DEVD-Rh110 fluorescence | inhibition, % at 20 µM | 0.71% of 330,000 active; active = inhibition of at least 40% at 20 µM
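System – cell-free apoptosome with Apaf-1, procaspase-3 and caspase-9 · Buffer or medium – pH 7.5 Hepes buffer with CHAPS, BSA, DTT · Also added – cytochrome c with DEVD-Rh110 · Times – 30 min compound preincubation, 50 min activation, room temperature · Technique – Rh110 fluorescence intensity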
Fh CTSL1 inh: blocks F. hepatica cathepsin L1 in PFM18AAP counter-screen | recombinant F. hepatica cathepsin L1, Z-Leu-Arg-MCA fluorescence | inhibition, % at 5.96 µM | 0.49% of 300,000 active;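 active = inhibition above the mean of all tested compounds plus 3 SD, set per screening campaign, cut at about 17% in these data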
GSTO1 inh: blocks human GSTO1 in RBBP9 counter-screen. P78417. recombinant GSTO1, activity-based probe fluorescence polarization. 1.1% of 300,000 active. inhibition, % at 5.96 µM;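 active = inhibition above the campaign mean inhibition plus 3 SD, cut at about 35% in these data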
Numbers stand for hits; i = inactive; nt = no result given.

SMILES	UCH37 DUB inh	PP5 primary	PAD4 inh	Apaf1 inhib	Fh CTSL1 inh	GSTO1 inh
COc1ccc(C=Nn2c(=O)[nH]c3c([nH]c4ccc(F)cc43)c2=O)cc1CN1CCCCC1	i	nt	nt	nt	nt	nt
COc1cc(/C(C)=N\NC(N)=S)cc(OC)c1OC	nt	i	i	i	18	i
COCC(C)NC(=O)NC1(C(F)(F)F)Oc2ccc(Cl)cc2O1 (configuration not stated)	i	i	i	i	i	36.5
COc1ccc(N2CSC3=C(C#N)C(c4cc(OC)ccc4OC)CC(=O)N3C2)c(OC)c1 (configuration not stated)	i	i	i	i	i	i
Nc1ccc(C(=O)n2c3ccccc3c3ccccc32)cc1	28.0	i	i	i	i	i
CCC1Oc2ccc(C)cc2N(CC(=O)N(Cc2ccc(C)o2)C2CCCC2)C1=O (configuration not stated)	i	i	i	i	28	i
COc1ccc(C2C(C(C)=O)=C(C)N=c3sc(=Cc4ccc5c(c4)OCO5)c(=O)n32)cc1 (configuration not stated)	i	nt	nt	nt	nt	nt
CCOC(=O)C(CC)(CC)C(C)=NNC(=O)CC#N	i	nt	nt	nt	nt	nt
Cc1ccc(-c2csc(NN=C/C=C/c3ccccc3)n2)cc1	i	nt	nt	nt	nt	nt
COc1ccc(-c2cc(-c3ccccc3)c(C#N)c(S(C)=O)n2)cc1 (configuration not stated)	i	i	i	i	i	i
CC(C)N=C1NN=C(c2ccc(F)cc2)CS1	i	i	i	i	16.8	i
O=C(c1cc2cc([N+](=O)[O-])ccc2oc1=O)N1CCOCC1	i	i	i	i	i	i
CC(=O)Nc1ccc(-c2csc(NN=Cc3ccncc3)n2)cc1	i	nt	nt	nt	nt	nt
CCNC(=S)N=Nc1c(O)[nH]c2ccc([N+](=O)[O-])cc12	i	i	i	i	i	45.3
O=C1COc2ccc(S(=O)(=O)NCc3ccccc3)cc2N1	i	i	i	i	i	36
CCOc1cc(C=NNC(=O)c2nn(C)cc2Br)ccc1OCc1ccccc1	i	nt	nt	nt	nt	nt
CC[n+]1c(/C=C/N(C)c2ccccc2)oc2ccccc21	21	i	i	i	i	i
O=C(N(c1ccccc1)c1ccccc1)N(c1ccccc1)c1ccccc1	i	i	i	i	i	i
COc1ccc(C=NNC(=O)COc2ccc(Cl)cc2Cl)c(C(=O)O)c1OC	i	nt	nt	nt	nt	nt
CCC(CC)C(=O)OCC(=O)NC12CC3CC(CC(C3)C1)C2	i	i	i	i	i	37
CCC[C@@H](CN1CCC[C@H]1CN1C(N)=NC[C@H]1CC(C)C)N1C[C@@H]([C@H](C)CC)N(CCCC2CCCC2)C1=N	i	nt	i	53.2	nt	nt
CC(=NNC(=O)c1c(Br)c(C)nn1C)c1ccc(NC(=O)C(C)Oc2ccc(Cl)cc2C)cc1 (configuration not stated)	i	nt	nt	nt	nt	nt
Nc1ccc(C(=O)N(CCO)CCO)cc1	i	i	i	i	i	i
COC(=O)C=c1sc(=C(C#N)C(=O)NCc2ccco2)n(-c2ccc(C)cc2)c1=O	i	nt	nt	nt	nt	nt
O=C(NC(=S)Nc1ccccc1N1CCCCC1)c1ccco1	i	i	i	i	i	i
SMILES	UCH37 DUB inh	PP5 primary	PAD4 inh	Apaf1 inhib	Fh CTSL1 inh	GSTO1 inh
O=[N+]([O-])c1ccccc1-c1ccc(C=Nn2cnnc2)o1	i	nt	nt	nt	nt	nt
CCOC(=O)c1c(S(=O)(=O)NCC2CCN(Cc3cccc(F)c3)CC2)c(C)n(C)c1C	i	i	i	i	44	i
Cc1nn(C)cc1CNC(=O)C1C2CCC(O2)C1C(=O)O (configuration not stated)	nt	69.7	i	i	i	i
O=C1c2ccccc2COc2ccc(O)cc21	i	i	i	i	21.0	i
O=C1CCCC(O)=C1N=Nc1ccc2c(c1)OCO2	20	i	i	i	i	i
Cc1cccc(NN=C(C#N)S(=O)(=O)C(C)(C)C)c1	i	nt	nt	nt	nt	nt
CCN=C1NN=C(c2ccc(C)cc2)CS1	i	i	i	i	i	i
CC(C)N1CC=C2C(C#N)=C(N)C(C#N)(C#N)C(c3ccccc3)C2C1 (configuration not stated)	i	i	i	nt	i	i
CC(C)C[C@H](NC(=O)C1CC(=O)N(c2ccc3c(c2)OCO3)C1)C(=O)NCc1ccco1 (some centres not stated)	i	i	i	i	27.0	i
CN(C)CCOc1ccc(-c2c(-c3ccccc3)sc3ccccc23)cc1	i	nt	i	77	nt	nt
CC(=NNC(=O)c1cccc(S(=O)(=O)N2CCOCC2)c1)c1ccc(O)cc1	i	nt	nt	nt	nt	nt
CCNC(=S)N=Nc1c(O)[nH]c2ccc(C(C)C)cc12	i	i	i	i	i	i
CCN(CC)c1ccc(/C=C(\C#N)C(=O)NCc2ccco2)cc1	i	i	i	nt	23.1	i
Cc1cc(C)c2sc(N(CCN(C)C)C(=O)c3cc(Cl)sc3Cl)nc2c1	i	i	i	i	17	i
COc1[nH]c(/N=C/c2ccccc2)c(C#N)c1C#N	nt	i	i	i	i	35
Cc1ccc(OC(C)C(=O)N=Nc2c(O)[nH]c3ccc([N+](=O)[O-])cc23)cc1 (configuration not stated)	i	i	i	i	i	36.1
O=C(O)COc1ccc(Br)cc1C(c1c(C(=O)O)[nH]c2ccccc12)c1c(C(=O)O)[nH]c2ccccc12	i	i	i	i	i	55.3
CCn1c(SCC(=O)NCCOc2ccccc2)nc2ccccc2c1=O	28	i	i	i	i	i
COc1ccc2nc3cc(Cl)ccc3c(C#N)c2c1	i	i	i	i	19	i
CC(=NNC(=O)CNC(=O)c1cccnc1)c1ccccc1	i	nt	nt	nt	nt	nt
COc1ccc(OC)c(C(O)=CC(=O)C(=O)Nc2cc(C)ccc2OC)c1	i	nt	nt	nt	nt	nt
COc1cc(C(=O)C(=O)c2ccc(O)c(OC)c2)ccc1O	21	i	i	i	i	i
Cc1ccc(NC2=C(Cl)C(=O)OC2OC(=O)c2ccco2)cc1 (configuration not stated)	i	i	i	i	81	i
NC(=O)c1ccc(-c2c(-c3ccccc3)sc3ccccc23)cc1	i	i	i	i	nt	nt
O=C(NC(=S)Nc1ccccc1N1CCCC1)c1ccccc1Br	nt	i	i	i	23	i
CCNC(=O)C1CCCN1C(=O)C(CCCN=C(N)N)NC(=O)C(CC(C)C)NC(=O)C(Cc1cn(Cc2ccccc2)cn1)NC(=O)C(Cc1ccc(O)cc1)NC(=O)C(CO)NC(=O)C(Cc1c[nH]c2ccccc12)NC(=O)C(Cc1cnc[nH]1)NC(=O)C1CCC(=O)N1 (configuration not stated)	i	i	i	i	40	i
CC(CC(=O)NC12CC3CC(CC(C3)C1)C2)=NNC(=O)c1ccc(C)cc1	i	nt	nt	nt	nt	nt
O=C(Oc1oc(-c2ccco2)nc1C=Nc1ccccc1)c1ccco1	i	i	i	i	19.8	i
